The source of these data is ChEMBL document CHEMBL1124929, “Indolo[2,1-a]isoquinolines. Syntheses, steroid hormone receptor binding affinities, and cytostatic activity” (1990).

Test [1] concerns the target T1, Estrogen receptor (Mus musculus) (UniProt O08537+P19785). Kind of test: Estrogenic activity in uterotrophic assay in immature mice at 50.0 ug subcutaneous dose. It counts as functional. The essentials:
(§1)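 Immature female NMRI mice, 20 days old, in groups of 6-10, were dosed sc once daily for three consecutive days. Compounds were given in PEG/0.9% saline 1:1; vehicle controls were included. Animals were killed 24 h after the last dose. Uteri were fixed in Bouin solution and the effect was taken as uterine dry weight (mg)/body weight (g) ×100, given as mean ± SD.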

For test [2], the target named is T1, Estrogen receptor (Mus musculus). Put plainly: Estrogenic activity in uterotrophic assay in immature mice at 2 ug subcutaneous dose. It counts as functional. The essentials: as §1
The target of test [3] is T2, Androgen receptor (Mus musculus) (UniProt P19091).
T2 sequence (whole entry): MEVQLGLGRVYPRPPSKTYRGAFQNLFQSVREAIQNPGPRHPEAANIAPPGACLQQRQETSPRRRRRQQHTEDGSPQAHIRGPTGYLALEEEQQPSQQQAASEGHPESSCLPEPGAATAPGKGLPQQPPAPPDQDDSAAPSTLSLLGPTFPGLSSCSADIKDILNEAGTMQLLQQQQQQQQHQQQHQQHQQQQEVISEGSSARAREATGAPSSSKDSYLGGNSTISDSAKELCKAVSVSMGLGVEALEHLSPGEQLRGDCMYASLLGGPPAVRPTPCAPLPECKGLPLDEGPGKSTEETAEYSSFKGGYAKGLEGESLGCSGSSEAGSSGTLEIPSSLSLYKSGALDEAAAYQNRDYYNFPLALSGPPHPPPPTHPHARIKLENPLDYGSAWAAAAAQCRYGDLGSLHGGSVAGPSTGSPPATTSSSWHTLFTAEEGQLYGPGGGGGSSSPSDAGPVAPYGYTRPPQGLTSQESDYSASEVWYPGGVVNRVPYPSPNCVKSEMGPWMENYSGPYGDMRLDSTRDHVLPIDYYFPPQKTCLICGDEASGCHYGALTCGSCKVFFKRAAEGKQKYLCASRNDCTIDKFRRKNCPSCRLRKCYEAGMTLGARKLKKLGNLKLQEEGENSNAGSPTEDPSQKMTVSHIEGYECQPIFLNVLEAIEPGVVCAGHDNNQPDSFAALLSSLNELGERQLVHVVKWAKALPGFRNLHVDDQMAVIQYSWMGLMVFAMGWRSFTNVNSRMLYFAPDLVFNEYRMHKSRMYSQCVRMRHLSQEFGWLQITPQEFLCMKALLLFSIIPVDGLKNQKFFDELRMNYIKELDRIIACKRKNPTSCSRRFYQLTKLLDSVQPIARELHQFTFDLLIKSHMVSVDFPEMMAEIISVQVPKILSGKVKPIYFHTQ
Kind of test: Inhibition of seminal vesicle weight in intact mice at 100 ug.

The target of test [4] is Estrogen receptor (Bos taurus) (UniProt Q9XSB5+P49884). Kind of test: Relative binding affinity(RBA) for 50% displacement of [3H]-estradiol from Estrogen receptor compared to 17-beta-estradiol. It counts as protein assay. The method, boiled down:
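Receptor source was calf uterine cytosol (105000g supernatant, 3 mg/mL protein in assay). Buffers were Tris/EDTA pH 7.4, with NaN₃ for ER, molybdate/glycerol for AR, and sucrose for PR. Tracers were 1 nM [³H]estradiol, [³H]mibolerone or [³H]Org 2058. Incubation was at 0–4 °C for 16 h (ER) or 2 h (AR, PR), with 4–6 competitor concentrations. Nonspecific binding used 2 µM of the unlabeled hormone. Separation was by dextran-coated charcoal. RBA is the ratio of IC50 values for hormone and compound ×100, mean of two triplicate experiments.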
In general terms: Displacement assays read how much labelled ligand stays bound in the presence of the test substance.

The test system of test [5] is MDA-MB-231. Put plainly: Effect on [3H]thymidine incorporation into MDA-MB 231 human breast cancer cells at 5x10E-6M. It counts as functional. The method, boiled down:
(§2)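 Cells were seeded at ~2 × 10⁴ per well, treated from the next day in 0.1% DMSO, with DMSO controls. MCF-7 cells were held in charcoal-stripped NCS for 2 weeks, treated for 5 days and re-dosed on day 4. MDA-MB 231 cells were grown in McCoy 5a/10% NCS and treated for 2 days. At the end, 1 µCi [³H]thymidine per well was added for 2 h. Result is % T/C, mean of three experiments × six dishes.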

The target of test [6] is T2, Androgen receptor (Mus musculus). Kind of test: Relative effect on seminal vesicle weight in adult and castrated mice supplemented with 0.3 mg TP at 1000 ug dose. The class given is functional, tissue-based. The method, boiled down: (§3)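 Adult male mice, 23–25 g, six per group, were used intact or castrated via the scrotal route under ether 5 days before the test. Castrates received 0.3 mg testosterone propionate daily. Compounds were injected daily in olive oil for nine days. Seminal vesicles were taken 24 h later, fixed in Bouin solution, dried overnight at 100 °C and weighed. Result is organ mg/body g ×100; % inhibition = [1 − treated/control] × 100.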

The target is the same in test [7]. Kind of test: Inhibition of seminal vesicle weight in intact mice at 10.0 ug.
The target of test [8] is T1, Estrogen receptor (Mus musculus). Put plainly: Inhibition of 0.4 ug estrone-stimulated uterine growth in mice at 50.0 ug subcutaneous dose; p<0.01. The class given is functional. The method, boiled down:
(§4)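 Immature 20-day-old female NMRI mice received sc injections on three consecutive days. Each injection held 0.4 µg estrone plus the compound in PEG/saline 1:1. […] Significance was tested by Mann-Whitney U test.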

The target in test [9] is T2, Androgen receptor (Mus musculus). Kind of test: Relative effect on seminal vesicle weight in adult and castrated mice at 10 ug dose. The class given is functional, tissue-based. The essentials: as §3
The target of test [10] is T1, Estrogen receptor (Mus musculus). Put plainly: Inhibition of 0.4 ug estrone-stimulated uterine growth in mice at 125 ug subcutaneous dose; p<0.01. The class given is functional. The essentials: as §4
The subject of test [11] is MCF7. Kind of test: Effect on hormone-dependent MCF-7 human breast cancer cell proliferation at 1x10E-6M. The class given is functional. The method, boiled down: (§5)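 Cells were plated at about 2 × 10⁴ per well in six-well dishes. MCF-7 cells were grown in modified improved MEM with 5% NCS, switched to charcoal-treated NCS two weeks before the test, and exposed for 5 days with a re-dose on day 4. MDA-MB 231 cells were grown in McCoy 5a with 10% NCS and exposed for 2 days. Compounds were given 1 day after plating in 0.1% DMSO, with DMSO-matched controls. Read-out was cell number as % T/C, mean of three experiments with six dishes.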

For test [12], the system named is MCF7. Kind of test: Effect on [3H]thymidine incorporation into MCF-7 human breast cancer cells at 5x10E-6M. The class given is functional. The essentials: as §2
A general note: Uptake of a labelled nucleoside into DNA is a usual measure of proliferation.

Test [13] deals with T1, Estrogen receptor (Mus musculus). Kind of test: (§6) Estrogenic activity in uterotrophic assay in immature mice at 10.0 ug subcutaneous dose. It counts as functional. The essentials: as §1
For test [14] the target is unchanged. Put plainly: Estrogenic activity in uterotrophic assay in immature mice at 250 ug subcutaneous dose. The class given is functional. The method, boiled down:
as §1

The target is the same in test [15]. The test is described as §6. The class given is functional. The essentials:
as §1
This is another data set of the same source.

Test [16] concerns MCF7. Kind of test: Effect on [3H]thymidine incorporation into MCF-7 human breast cancer cells at 1x10E-6M. The class given is functional. The method, boiled down:
as §2

Test [17] has as its target T2, Androgen receptor (Mus musculus). Put plainly: Relative effect on seminal vesicle weight in adult and castrated mice at 1000 ug dose. The class given is functional, tissue-based. The essentials:
as §3

For test [18], the system named is MCF7. Put plainly: Effect on [3H]thymidine incorporation into MCF-7 human breast cancer cells at 1x10E-5 M. The class given is functional. The method, boiled down:
as §2

Test [19] relates to MDA-MB-231. Put plainly: Cytostatic effect on hormone-independent MDA-MB 231 human breast cancer cell proliferation at 1x10E-6M. The class given is functional. The essentials: as §5
For test [20], the target named is T2, Androgen receptor (Mus musculus). Put plainly: Inhibition of testosterone-stimulated seminal vesicle growth in castrated mice supplemented with 0.3 mg of TP at 1000.0 ug. The class given is functional. The essentials: as §3
For test [21], the target named is T1, Estrogen receptor (Mus musculus). Kind of test: Inhibition of 0.4 ug estrone-stimulated uterine growth in mice at 10.0 ug subcutaneous dose. It counts as functional. The essentials:
as §4

T1 sequence (O08537 whole entry, looked up): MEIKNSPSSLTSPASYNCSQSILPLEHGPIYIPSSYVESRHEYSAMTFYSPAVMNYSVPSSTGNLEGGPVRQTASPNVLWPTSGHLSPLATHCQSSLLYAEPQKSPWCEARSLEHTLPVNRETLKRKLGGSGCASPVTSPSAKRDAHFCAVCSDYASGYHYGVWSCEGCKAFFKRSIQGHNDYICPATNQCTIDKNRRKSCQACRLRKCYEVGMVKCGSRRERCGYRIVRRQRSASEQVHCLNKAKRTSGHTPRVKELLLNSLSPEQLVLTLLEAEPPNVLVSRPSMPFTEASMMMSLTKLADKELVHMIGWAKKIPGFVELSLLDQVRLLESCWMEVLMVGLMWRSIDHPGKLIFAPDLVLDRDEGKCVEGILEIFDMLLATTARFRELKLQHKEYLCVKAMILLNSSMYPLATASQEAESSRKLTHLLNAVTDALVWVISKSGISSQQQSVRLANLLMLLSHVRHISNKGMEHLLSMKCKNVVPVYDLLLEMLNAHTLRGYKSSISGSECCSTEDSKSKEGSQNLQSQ
T1 sequence (P19785 whole entry, looked up): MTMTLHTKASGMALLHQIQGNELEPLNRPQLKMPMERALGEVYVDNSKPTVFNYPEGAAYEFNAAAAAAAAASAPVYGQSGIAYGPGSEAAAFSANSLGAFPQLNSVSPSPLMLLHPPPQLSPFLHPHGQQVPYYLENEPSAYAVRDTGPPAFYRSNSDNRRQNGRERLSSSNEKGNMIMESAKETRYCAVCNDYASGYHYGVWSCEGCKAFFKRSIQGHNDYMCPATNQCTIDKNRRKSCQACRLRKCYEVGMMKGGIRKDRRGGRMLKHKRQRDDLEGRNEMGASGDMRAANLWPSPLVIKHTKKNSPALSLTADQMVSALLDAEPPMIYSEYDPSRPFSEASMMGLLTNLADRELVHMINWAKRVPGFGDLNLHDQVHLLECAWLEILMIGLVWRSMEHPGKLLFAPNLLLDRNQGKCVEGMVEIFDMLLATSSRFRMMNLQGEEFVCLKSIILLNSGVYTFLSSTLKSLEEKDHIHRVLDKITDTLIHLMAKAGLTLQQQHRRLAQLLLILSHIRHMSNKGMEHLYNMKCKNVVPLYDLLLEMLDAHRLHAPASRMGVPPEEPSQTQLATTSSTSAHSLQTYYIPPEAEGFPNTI

On to `CCC1Cc2cc(OC(C)=O)ccc2-c2cc3cc(OC(C)=O)ccc3n21` (stereo unspecified), for which the Effect in [1] was found to be 35.8; in test [2], 52.3; in test [13] it was 51; in test [14] it was 53.4; in test [15], 25.5. Moreover, the inhibition in [3] stood at 67%; in test [7] it was 22%; in [8], 25.9%; in test [10], 42%; in test [20], 17%; in test [21] it was 12.2%. Besides, in test [4], the RBA was 17. Further, the T/C with MDA-MB-231 [5] is recorded as 4%; with MCF7 [11], 45%; in the test with MCF7 [12], 4%; in the test on MCF7 [16], 25%; in the test on MCF7 [18] it was 2%; in the test on MDA-MB-231 [19], 74%. The results for the Relative seminal vesicle weight in test [6], in test [9] and in test [17] were 187, 132 and 38.3, respectively.

In general, inhibition refers to how much of the control response was suppressed. One may read the T/C as the ratio of treated to control.
